Measured values from ChEMBL document CHEMBL3870320, “Yakushinamides, Polyoxygenated Fatty Acid Amides That Inhibit HDACs and SIRTs, from the Marine Sponge Theonella swinhoei” (J Nat Prod, 2016).

Columns and labels:
[1] = target: T1, NAD-dependent protein deacetylase sirtuin-1 (Homo sapiens) (UniProt Q96EB6); test: Inhibition of recombinant human SIRT1 expressed in Escherichia coli BL21 (DE3) assessed as formation of amino methyl coumarin from Ac-RHKK(Ac)-MCA and NAD measured after 60 mins by fluorescence analysis
T1 sequence (whole entry): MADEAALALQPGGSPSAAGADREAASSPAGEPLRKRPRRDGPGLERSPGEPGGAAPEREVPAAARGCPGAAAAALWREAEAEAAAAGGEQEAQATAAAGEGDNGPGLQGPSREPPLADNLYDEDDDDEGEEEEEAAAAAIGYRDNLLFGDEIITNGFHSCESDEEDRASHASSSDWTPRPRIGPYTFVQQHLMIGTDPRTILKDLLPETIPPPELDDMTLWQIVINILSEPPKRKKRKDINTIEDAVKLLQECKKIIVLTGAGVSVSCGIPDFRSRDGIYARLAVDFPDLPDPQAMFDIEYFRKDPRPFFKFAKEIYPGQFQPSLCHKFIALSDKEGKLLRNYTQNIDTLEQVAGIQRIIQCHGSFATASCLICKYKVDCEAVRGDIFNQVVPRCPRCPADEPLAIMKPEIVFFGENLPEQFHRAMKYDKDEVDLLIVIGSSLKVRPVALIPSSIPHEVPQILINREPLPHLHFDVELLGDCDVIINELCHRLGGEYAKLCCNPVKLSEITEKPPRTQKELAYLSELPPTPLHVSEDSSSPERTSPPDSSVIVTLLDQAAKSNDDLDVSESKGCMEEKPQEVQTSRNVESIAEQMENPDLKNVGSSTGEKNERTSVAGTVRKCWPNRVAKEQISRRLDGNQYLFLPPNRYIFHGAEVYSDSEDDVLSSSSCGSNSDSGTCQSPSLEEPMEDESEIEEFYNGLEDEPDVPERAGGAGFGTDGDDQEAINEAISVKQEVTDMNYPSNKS
Summary of the method: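 SIRT1 was expressed from pCold TF in E. coli BL21 (DE3) with 0.3 mM IPTG at 16 °C for 24 h, and the (His)6 protein was purified by nickel affinity then anion exchange. Assay used 100 μM Ac-RHKK(Ac)-MCA and 1 mM NAD (final) in Tris-HCl pH 9.0 buffer for 60 min at 37 °C. Trypsin was added for 15 min, and fluorescence was read at ex 370/em 460 nm.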

[2] = target: T2, NAD-dependent protein deacetylase sirtuin-3, mitochondrial (Homo sapiens) (UniProt Q9NTG7); test: Inhibition of recombinant human His-tagged SIRT3 (118 to 399 residues) expressed in Escherichia coli BL21 (DE3) assessed as formation of amino methyl coumarin from Ac-VSTPVK(Ac)-MCA and NAD measured after 60 mins by fluorescence analysis
T2 sequence (whole entry): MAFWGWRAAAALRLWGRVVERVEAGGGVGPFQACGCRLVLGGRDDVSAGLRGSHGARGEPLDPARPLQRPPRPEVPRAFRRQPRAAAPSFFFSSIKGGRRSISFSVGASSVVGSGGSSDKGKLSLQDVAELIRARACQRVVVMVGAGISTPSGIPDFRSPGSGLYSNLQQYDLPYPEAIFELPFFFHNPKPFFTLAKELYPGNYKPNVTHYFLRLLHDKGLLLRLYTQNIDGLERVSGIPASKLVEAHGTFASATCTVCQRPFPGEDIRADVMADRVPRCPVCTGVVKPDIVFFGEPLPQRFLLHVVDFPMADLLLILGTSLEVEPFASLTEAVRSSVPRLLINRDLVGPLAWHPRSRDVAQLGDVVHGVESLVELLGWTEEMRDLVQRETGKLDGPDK
Summary of the method: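 His-tagged recombinant SIRT3 incubated with 100 μM Ac-VSTPVK(Ac)-MCA and NAD (final 1 mM) in 50 mM Tris-HCl pH 9.0, 4 mM MgCl2, 0.2 mM DTT for 60 min at 37 °C. Trypsin (final 20 mg/mL) was added and the mixture held 15 min more at 37 °C. Fluorescence of freed aminomethylcoumarin measured at ex 370/em 460 nm.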

[3] = target: Histone deacetylase 1 (Homo sapiens) (UniProt Q13547); test: Inhibition of human FLAG-tagged HDAC1 expressed in human 293T cells assessed as formation of amino methyl coumarin from Ac-KGLGK(Ac)-MCA measured after 30 mins by fluorescence analysis; type: cell-based
[4] = target: T3, NAD-dependent protein deacetylase sirtuin-2 (Homo sapiens) (UniProt Q8IXJ6); test: Inhibition of recombinant human GST-tagged SIRT2 catalytic domain using Ac-RHKK(Ac)-MCA assessed as formation of amino methyl coumarin from Ac-RHKK(Ac)-MCA and NAD measured after 60 mins by fluorescence analysis
T3 sequence (whole entry): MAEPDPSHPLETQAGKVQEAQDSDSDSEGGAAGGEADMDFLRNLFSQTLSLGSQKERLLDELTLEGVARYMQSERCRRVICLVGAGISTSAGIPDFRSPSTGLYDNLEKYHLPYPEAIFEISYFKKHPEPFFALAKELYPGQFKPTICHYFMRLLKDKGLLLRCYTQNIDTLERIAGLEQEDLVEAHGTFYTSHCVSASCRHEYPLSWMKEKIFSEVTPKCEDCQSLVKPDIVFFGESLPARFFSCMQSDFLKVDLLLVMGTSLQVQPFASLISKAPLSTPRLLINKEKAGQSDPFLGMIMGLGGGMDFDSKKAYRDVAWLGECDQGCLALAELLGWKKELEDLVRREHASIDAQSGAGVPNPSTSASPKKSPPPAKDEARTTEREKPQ
Summary of the method: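 Recombinant GST-fused SIRT2 catalytic domain with 100 μM Ac-RHKK(Ac)-MCA and NAD (final 1 mM) in 50 mM Tris-HCl pH 9.0, 4 mM MgCl2, 0.2 mM DTT, 60 min at 37 °C. Trypsin (final 20 mg/mL) then added for 15 min at 37 °C. Released aminomethylcoumarin fluorescence read at ex 370/em 460 nm.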

[5] = target: T4, Protein deacetylase HDAC6 (Homo sapiens) (UniProt Q9UBN7); test: Inhibition of human FLAG-tagged HDAC6 expressed in human 293T cells assessed as formation of amino methyl coumarin from Ac-KGLGK(Ac)-MCA measured after 30 mins by fluorescence analysis; type: cell-based
T4 sequence (whole entry): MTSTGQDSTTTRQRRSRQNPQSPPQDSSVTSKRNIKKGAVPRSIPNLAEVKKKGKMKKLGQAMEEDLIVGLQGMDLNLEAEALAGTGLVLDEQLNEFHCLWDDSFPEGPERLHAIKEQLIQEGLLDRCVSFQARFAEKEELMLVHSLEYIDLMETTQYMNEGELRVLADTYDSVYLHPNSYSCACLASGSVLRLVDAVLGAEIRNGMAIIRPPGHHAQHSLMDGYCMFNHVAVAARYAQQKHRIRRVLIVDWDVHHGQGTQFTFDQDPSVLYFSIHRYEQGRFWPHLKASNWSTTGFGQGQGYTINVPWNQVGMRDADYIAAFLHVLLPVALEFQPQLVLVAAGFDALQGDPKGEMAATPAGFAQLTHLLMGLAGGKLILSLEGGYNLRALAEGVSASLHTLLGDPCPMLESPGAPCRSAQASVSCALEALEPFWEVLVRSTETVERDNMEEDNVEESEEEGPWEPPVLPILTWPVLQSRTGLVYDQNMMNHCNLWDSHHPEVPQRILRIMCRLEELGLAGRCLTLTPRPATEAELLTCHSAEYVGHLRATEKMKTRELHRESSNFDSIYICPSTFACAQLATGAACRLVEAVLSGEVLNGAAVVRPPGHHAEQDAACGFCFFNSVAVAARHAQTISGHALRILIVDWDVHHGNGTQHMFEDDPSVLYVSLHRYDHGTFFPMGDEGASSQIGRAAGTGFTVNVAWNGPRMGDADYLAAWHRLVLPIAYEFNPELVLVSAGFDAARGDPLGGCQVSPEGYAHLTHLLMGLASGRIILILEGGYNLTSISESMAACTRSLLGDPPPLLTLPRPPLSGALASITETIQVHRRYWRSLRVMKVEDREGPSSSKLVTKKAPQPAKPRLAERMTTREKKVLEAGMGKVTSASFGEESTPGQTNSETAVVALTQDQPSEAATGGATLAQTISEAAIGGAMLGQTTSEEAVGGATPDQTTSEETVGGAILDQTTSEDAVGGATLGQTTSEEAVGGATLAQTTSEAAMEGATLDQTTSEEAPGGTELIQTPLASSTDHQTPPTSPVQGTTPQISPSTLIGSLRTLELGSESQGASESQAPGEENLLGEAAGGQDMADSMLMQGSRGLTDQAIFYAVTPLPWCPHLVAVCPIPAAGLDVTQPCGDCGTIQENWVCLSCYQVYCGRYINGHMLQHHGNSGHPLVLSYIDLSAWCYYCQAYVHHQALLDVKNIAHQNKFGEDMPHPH

[6] = target: Histone deacetylase 4 (Homo sapiens) (UniProt P56524); test: Inhibition of human FLAG-tagged HDAC4 expressed in human 293T cells assessed as formation of amino methyl coumarin from Ac-KGLGK(Ac)-MCA measured after 30 mins by fluorescence analysis; type: cell-based
Sequence of Histone deacetylase 4 (Homo sapiens) (P56524 whole entry): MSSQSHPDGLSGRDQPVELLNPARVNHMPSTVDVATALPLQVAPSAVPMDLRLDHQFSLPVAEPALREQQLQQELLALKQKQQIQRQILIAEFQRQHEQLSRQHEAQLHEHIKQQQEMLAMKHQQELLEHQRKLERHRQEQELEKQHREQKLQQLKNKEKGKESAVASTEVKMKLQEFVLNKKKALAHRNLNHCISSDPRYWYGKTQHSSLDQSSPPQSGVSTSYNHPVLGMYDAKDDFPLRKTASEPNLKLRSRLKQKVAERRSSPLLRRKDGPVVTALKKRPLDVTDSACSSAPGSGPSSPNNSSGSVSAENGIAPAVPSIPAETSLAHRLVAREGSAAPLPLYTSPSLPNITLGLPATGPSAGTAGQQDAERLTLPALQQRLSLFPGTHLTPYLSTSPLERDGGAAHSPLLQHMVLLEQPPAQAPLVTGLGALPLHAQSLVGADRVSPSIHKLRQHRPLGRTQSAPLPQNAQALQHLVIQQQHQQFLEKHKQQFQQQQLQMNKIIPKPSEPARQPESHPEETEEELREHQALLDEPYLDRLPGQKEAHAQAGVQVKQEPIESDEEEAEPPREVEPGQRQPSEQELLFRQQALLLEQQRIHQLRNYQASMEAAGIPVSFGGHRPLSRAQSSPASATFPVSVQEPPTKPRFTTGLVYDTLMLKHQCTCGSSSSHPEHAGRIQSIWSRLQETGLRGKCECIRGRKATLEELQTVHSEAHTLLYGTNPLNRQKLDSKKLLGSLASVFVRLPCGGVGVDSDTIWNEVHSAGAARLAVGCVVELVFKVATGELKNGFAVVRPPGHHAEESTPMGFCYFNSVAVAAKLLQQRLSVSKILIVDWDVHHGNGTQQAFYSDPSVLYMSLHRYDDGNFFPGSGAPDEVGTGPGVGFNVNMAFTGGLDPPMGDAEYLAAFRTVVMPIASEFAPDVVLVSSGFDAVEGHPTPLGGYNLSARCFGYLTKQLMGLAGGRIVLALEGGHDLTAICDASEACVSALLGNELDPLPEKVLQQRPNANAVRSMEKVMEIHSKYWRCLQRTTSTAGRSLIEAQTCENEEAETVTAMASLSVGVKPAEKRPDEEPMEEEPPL

Sequence of Histone deacetylase 1 (Homo sapiens) (Q13547 whole entry, the tested form may be a part): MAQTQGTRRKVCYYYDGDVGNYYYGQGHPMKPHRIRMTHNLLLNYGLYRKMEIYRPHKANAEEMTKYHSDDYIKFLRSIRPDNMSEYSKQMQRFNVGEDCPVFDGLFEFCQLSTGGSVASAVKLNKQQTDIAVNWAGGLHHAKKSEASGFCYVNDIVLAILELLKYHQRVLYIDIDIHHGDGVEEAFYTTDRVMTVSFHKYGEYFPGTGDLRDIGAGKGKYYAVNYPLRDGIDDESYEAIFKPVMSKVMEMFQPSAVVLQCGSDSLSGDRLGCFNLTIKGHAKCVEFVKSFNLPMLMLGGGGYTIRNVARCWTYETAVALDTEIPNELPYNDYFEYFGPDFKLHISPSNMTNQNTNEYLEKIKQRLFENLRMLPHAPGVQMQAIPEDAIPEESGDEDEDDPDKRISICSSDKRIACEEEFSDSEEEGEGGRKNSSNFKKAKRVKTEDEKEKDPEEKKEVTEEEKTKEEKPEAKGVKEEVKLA

Structure (SMILES) | IC50 [1] [µM] | IC50 [2] [µM] | IC50 [3] [µM] | IC50 [4] [µM] | IC50 [5] [µM] | IC50 [6] [µM]
CCCCCC[C@@H](C)[C@@H](CCCCCCCC(O)CCCC[C@@H](OC(C)=O)[C@@H](OC(C)=O)[C@H](CCCCCCC(=O)N1CCC[C@H]1C(=O)OC)OC(C)=O)OS(=O)(=O)O (some centres not stated) | 34 | 78 | 29 | 150 | 52 | 75
CCCCCCC[C@@H](C)C[C@@H](O)CCCCCCC[C@@H](CCCC[C@@H](OC(C)=O)[C@@H](OC(C)=O)[C@H](CCCCCCC(=O)N1CCC[C@H]1C(=O)OC)OC(C)=O)OS(=O)(=O)O | 16 | 79 | 26 | > 200 | > 200 | > 200
